Laboratory results reported in ChEMBL document CHEMBL2062391, “Antiausterity agents from Uvaria dac and their preferential cytotoxic activity against human pancreatic cancer cell lines in a nutrient-deprived condition” (J Nat Prod, 2012).
Active and inactive are the calls of the source. The calls are words filed in the database; no cut-off is given here.

Key:
[1] = system: PSN1; assay: Cytotoxicity against human PSN1 cells grown in nutrient-rich medium after 24 hrs by WST8 assay; assay type: cell-based; settings: psn1, 24 h
Outline: (§1)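 Cells seeded at 2 × 10^4/well and grown 24 h in fresh DMEM or RPMI-1640 at 37 °C, 5% CO2. After a PBS wash, the medium was replaced with serially diluted samples in DMEM (nutrient-rich) or NDM. After 24 h, DMEM with 10% WST-8 solution was added. A450 was read after 3 h. Viability (%) was taken from the mean of three wells, blank-corrected against the control. PC50 is 50% kill in NDM without toxicity in DMEM.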

[2] = system: MIA PaCa-2; assay: Cytotoxicity against human MIAPaCa2 cells grown in nutrient-rich medium after 24 hrs by WST8 assay; assay type: cell-based; settings: mia paca-2, 24 h; outline: as §1
[3] = (§2) Cytotoxicity against human KLM1 cells grown in nutrient-deprived medium after 24 hrs by WST8 assay; assay type: functional; outline: as §1
[4] = system: KLM1; assay: as §2; assay type: functional; outline: as §1
[5] = system: PSN1; assay: Cytotoxicity against human PSN1 cells grown in nutrient-deprived medium after 24 hrs by WST8 assay; assay type: functional; outline: as §1
[6] = Cytotoxicity against human KLM1 cells grown in nutrient-rich medium after 24 hrs by WST8 assay; assay type: cell-based; settings: klm1, 24 h; outline: as §1
[7] = system: MIA PaCa-2; assay: Cytotoxicity against human MIAPaCa2 cells grown in nutrient-deprived medium after 24 hrs by WST8 assay; assay type: functional; outline: as §1
[8] = system: PANC-1; assay: Induction of morphological changes in human PANC1 cells assessed as rounding of cells at 25 uM after 24 hrs by inverted-phase contrast microscopic analysis; assay type: functional, cell-based
Outline: (§3)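 Cells (1 × 10^6) were seeded in 60 mm dishes and attached over 24 h in a humidified CO2 incubator. They were washed twice with PBS and treated at 25 μM in DMEM or NDM, alongside controls. After 24 h, cells were viewed by phase-contrast on an inverted microscope with a 40× objective and photographed.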

[9] = system: PANC-1; assay: Cytotoxicity against human PANC1 cells grown in nutrient-rich medium after 24 hrs by WST8 assay; assay type: cell-based; settings: panc-1, 24 h; outline: as §1
[10] = system: PANC-1; assay: Cytotoxicity against human PANC1 cells grown in nutrient-deprived medium after 24 hrs by WST8 assay; assay type: functional; outline: as §1
[11] = system: PANC-1; assay: Induction of morphological changes in human PANC1 cells assessed as loss of cellular content at 25 uM after 24 hrs by inverted-phase contrast microscopic analysis; assay type: functional, cell-based; outline: as §3
[12] = system: PANC-1; assay: Induction of morphological changes in human PANC1 cells assessed as plasma membrane rupture at 25 uM after 24 hrs by inverted-phase contrast microscopic analysis; assay type: functional, cell-based; outline: as §3

Row | SMILES | Activity [1] | Activity [2] | PC50 [3] | Activity [4] | Activity [5] | PC50 [5] | Activity [6] | Activity [7] | PC50 [7] | Activity [8] | Activity [9] | Activity [10] | PC50 [10] | Activity [11] | Activity [12]
1 | O=C(OC[C@@]1(O)C(=O)C=C[C@H]2[C@@H]1[C@H]1C=C[C@@H]2C(=O)[C@]1(O)COC(=O)c1ccccc1)c1ccccc1 | Non-toxic | Non-toxic | 32.7 µM | Dose-dependent effect | Dose-dependent effect | 32.6 µM | Non-toxic | Dose-dependent effect | 17.5 µM | Active | Non-toxic | Dose-dependent effect | 14.5 µM | Active | Active
2 | COc1ccccc1COC(=O)c1ccccc1 | Non-toxic | Non-toxic | >200 µM |  |  | 185 µM | Non-toxic |  | 131 µM |  | Non-toxic |  | 137 µM |  | 
3 | COc1cc(C[C@H]2C(=O)OC[C@@H]2Cc2ccc(OC)c(OC)c2)ccc1O [ARCTIGENIN] | Non-toxic | Non-toxic | 1.5 µM |  |  | 1.9 µM | Non-toxic |  | 0.67 µM |  | Non-toxic |  | 1.7 µM |  | 
4 | Nc1ccn([C@@H]2O[C@H](CO)[C@@H](O)C2(F)F)c(=O)n1 [GEMCITABINE] | Non-toxic | Non-toxic | >200 µM |  |  | >200 µM | Non-toxic |  | >200 µM |  | Non-toxic |  | >200 µM |  | 
5 | C/C(=C\COC(=O)c1ccccc1)COC(=O)c1ccccc1 [UVARIDACANE A] | Non-toxic | Non-toxic | 122 µM |  |  | 96.5 µM | Non-toxic |  | 56.3 µM |  | Non-toxic |  | 72.3 µM |  | 
6 | C/C(=C\COC(=O)/C=C/c1ccccc1)COC(=O)c1ccccc1 [UVARIDACANE B] | Non-toxic | Non-toxic | >200 µM |  |  | 143 µM | Non-toxic |  | 57.8 µM |  | Non-toxic |  | 134 µM |  | 
7 | CC(=O)O[C@H]1C(COC(=O)c2ccccc2)=C[C@@H](O)[C@@H](O)[C@H]1OC(=O)c1ccccc1 [UVARIDACOL A] | Non-toxic | Non-toxic | 83 µM |  |  | 173 µM | Non-toxic |  | 192 µM |  | Non-toxic |  | 102 µM |  | 
8 | CO[C@@H]1C=C(COC(=O)c2ccccc2)[C@H](OC(C)=O)[C@H](OC(=O)c2ccccc2)[C@@H]1O [UVARIDACOL B] | Non-toxic | Non-toxic | >200 µM |  |  | 158 µM | Non-toxic |  | 147 µM |  | Non-toxic |  | 69.8 µM |  | 
9 | O=C(OCC1=C[C@H](O)[C@H](O)[C@@H](OC(=O)c2ccccc2)[C@@H]1O)c1ccccc1 [UVARIDACOL C] | Non-toxic | Non-toxic |  |  |  | 152 µM | Non-toxic |  | 115 µM |  | Non-toxic |  | 72.9 µM |  | 
10 | CC(=O)O[C@@H]1C(COC(=O)c2ccccc2)=C[C@H]2O[C@H]2[C@H]1OC(=O)c1ccccc1 [UVARIDAPOXIDE A] | Non-toxic | Non-toxic | 159 µM |  |  | 80.1 µM | Non-toxic |  | 100 µM |  | Non-toxic |  | 112 µM |  | 
